Article PMC4968691 (Inorganic chemistry, 2012)
Values belong to the molecule of their own block, whether it stands above or below them.

Columns and labels:
[1] = 24 h, with both ^177Lu and ^111In; cited from earlier work
[2] = ^67Ga/^111In mouse serum competition; type: in vitro ADME; settings: mouse blood serum
In short: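 Test chelator (0.3 mg/mL) was labelled with 67Ga (NaOAc 10 mM, pH 4) or 111In (pH 5) for 10 min at ambient temperature. Complex was added to thawed mouse serum plus PBS in triplicate and held at ambient temperature. Sampling was at 15 min, 1 h and 2 h (67Ga) and 1 and 24 h (111In). Aliquots were diluted to 2.5 mL PBS, counted and loaded on PD-10. The 3.5 mL PBS eluate, holding protein-bound activity, was counted against pre-load activity.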

[3] = ^177Lu/^64Cu human blood serum competition; type: in vitro ADME
In short: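 Test chelator was labelled with 177Lu or 64Cu in 10 mM NaOAc pH 5.0 for 10 min at ambient temperature. Thawed human serum (750 µL), 300 µL complex and 450 µL PBS were run in triplicate at 37 °C and 550 rpm. Sampling was at 1.5/24 h (177Lu) and 1/20 h (64Cu). Aliquots were PBS-diluted, counted and passed through PD-10 size exclusion, and the PBS eluate was counted as serum-bound. Result is % chelate-bound.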

[4] = ^64Cu biodistribution in healthy nude athymic mice; type: in vivo, mouse; settings: n = 4
In short: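 Healthy nude athymic mice received the HPLC-purified 64Cu complex by tail vein: ~30 µCi (~3 µg) in 200 µL of 2:1 saline:PBS, pH 7. Mice were killed by CO2 at 15 min, 1, 4 and 24 h (n = 4). Organs were rinsed, air-dried 5 min, weighed and gamma-counted. Counts were background- and decay-corrected, calibrated against 64Cu standards and expressed as %ID/g.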

Structure (SMILES): O=C(O)CN(CCN(CC(=O)O)Cc1cccc(C(=O)O)n1)Cc1cccc(C(=O)O)n1 [H4octapa]
stable in serum [1]: > 85%
transchelated by serum proteins [1]: < 15%

Structure (SMILES): O=C([O-])CN(CCN(CC(=O)[O-])CC(=O)[O-])CCN(CC(=O)[O-])CC(=O)[O-].[111In+3].[H+].[H+] [[^111In(DTPA)]^2−]
medium-term stability (% chelator-bound radiometal) ([2]; 1 h, 25 °C, n = 3): 87 (±2) %
long-term stability (% chelator-bound radiometal) ([2]; 24 h, 25 °C, ^111In, n = 3): 88 (±2) %

Next, values leading:

long-term stability (% chelator-bound radiometal) ([3]; 20 h, 37 °C, 550 rpm, ^64Cu, n = 3): 74%
Structure (SMILES): O=C(O)CN1CCN(CC(=O)O)CCN(CC(=O)O)CCN(CC(=O)O)CC1 [DOTA, 1,4,7,10-tetraazacyclododecane-1,4,7,10-tetraacetic acid]

^64Cu transchelated to serum proteins ([3]; 20 h, 37 °C): 2%
^177Lu transchelated by serum proteins ([3]; 24 h, ^177Lu complex): 54%
organ uptake, heart ([4]; 4 h post i.v. injection): 3.8 % ID/g
organ uptake, heart ([4]; 24 h post i.v. injection): 3.4 % ID/g
^111In transchelated by serum proteins ([2]; 24 h, ^111In complex): 35%
Structure (SMILES): O=C(O)c1cccc(CN(CCN(Cc2cn(Cc3ccccc3)nn2)Cc2cccc(C(=O)O)n2)Cc2cn(Cc3ccccc3)nn2)n1 [H2azapa, N,N′-[1-Benzyl-1,2,3-triazole-4-yl]methyl-N,N′-[6-(carboxy)-pyridin-2-yl]-1,2-diaminoethane]

medium-term stability (% chelator-bound radiometal) ([3]; 1.5 h, 37 °C, 550 rpm, ^177Lu, n = 3): 87.7 (±0.7) %
long-term stability (% chelator-bound radiometal) ([3]; 24 h, 37 °C, 550 rpm, ^177Lu, n = 3): 87 (±2) %
Structure (SMILES): O=C([O-])CN1CCN(CC(=O)[O-])CCN(CC(=O)[O-])CCN(CC(=O)[O-])CC1.[177Lu+3].[H+] [[^177Lu(DOTA)]^−]
